FAS-TE inh: FAS thioesterase domain inhibitors, primary screen, biochemical, fluorescence intensity, uHTS | recombinant FAS-TE, OMFH fluorogenic substrate, fluorescence endpoint | AID 602261, 2012 | hit rate 0.67% among 360,000 | Fatty acid synthase (Homo sapiens), P49327 | inhibition, % at 15 µM;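 active = compounds whose normalised, plate-corrected inhibition of enzyme fluorescence in the single-dose primary screen is 50% or more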
SENP1 inh: human SENP1 catalytic domain inhibitors, primary screen, biochemical, FRET, uHTS; recombinant SENP1 catalytic domain, CyPet-SUMO1-YPet FRET cleavage; inhibition, % at 10 µM; hit rate 0.21% among 360,000;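 active = inhibition at least 30% at 10 µM, raw YFP signal under a set limit, fluorescence ratio 0.5 to 1.5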
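material = recombinant human SENP1 catalytic domain, His6-tagged | quantity = 20 pM enzyme | reagent = 25 nM SUMO1 FRET substrate | compound dosing = 10 µM single point, 0.5% DMSO | timing = 50 min enzyme reaction, room temperature, light-protected | detection = FRET, CFP and YFP emission | control set = no-enzyme low, enzyme-DMSO high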
Arrestin-AP2 inh: inhibitors of beta-arrestin/AP2 binding, primary screen, biochemical, GPCR trafficking, flow cytometry; beta-arrestin 1 C-terminal peptide binding to AP2 beta2-adaptin appendage (human); FITC-arrestin peptide / GST-AP2 beads; AP2 beta2 appendage carries R879A mutation; inhibition, % at 10 µM; hit rate 0.31% among 340,000;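 active = inhibition above a set limit, near 3 SD of compounds lacking own fluorescence, cut at about 54% in these data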
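system = GST-tagged AP2 beta2-adaptin appendage (R879A) on 4 µm glutathione beads | reagent = FITC-labelled arrestin peptide probe, 50 nM final | schedule = compound with beads 12 min RT, then probe 1 h RT | signal = HyperCyt-sampled flow cytometry, FL1 channel, ex 488/em 535 nm | read-out = percent response from loss of bead-bound FITC fluorescence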
GASC-1 inh: inhibitors of GASC-1 histone demethylase, primary screen, biochemical, fluorescence, DELFIA europium; hit rate 0.069% among 330,000; GST-JMJD2C(1-420) H3K9me3 demethylation; Lysine-specific demethylase 4C (Homo sapiens), Q9H3R0; inhibition, % at 2.35 µM; AID 2099, 2009;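 active = more than half of a compound's replicate wells show inhibition beyond 50%, single wells judged on their own value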;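 also: signal counts dimethyl H3K9 product captured on neutravidin plate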
FAS-TE conf: FAS thioesterase domain inhibitors, confirmation, biochemical, fluorescence intensity, single concentration; AID 624325, 2012; inhibition, % at 15 µM; hit rate 45% among 2,300; shares compounds with FAS-TE inh; recombinant FAS-TE, OMFH fluorogenic substrate;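 active = compounds inhibiting the enzyme by at least 50% at 15 µM in any one of the replicates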
A number is an active result; n = inactive; u = inconclusive; x = not tested or not shown. Most compounds without a hit are left out; they make up all but 1.1% or so of the library.

SMILES	FAS-TE inh	SENP1 inh	Arrestin-AP2 inh	GASC-1 inh	FAS-TE conf
COc1ccccc1NC(=S)Nc1cccc(F)c1	n	n	n	n	x
Cn1c(=O)c2cc3c(nc2n(C)c1=O)CC(c1ccccc1)CC3=O (stereo not given)	60	n	n	n	51
COc1ccccc1NC(=O)CN1CCN(C(=O)C2CCCO2)CC1 (stereo not given)	n	n	n	n	x
COc1ccccc1NC(=O)CC(c1ccc(F)cc1)c1ccco1 (stereo not given)	n	n	n	x	x
CCS(=O)(=O)c1ccc2oc(Nc3ccc(C(C)(C)C)cc3)nc2c1	76	n	n	n	52
NC(=O)[C@@H]1CC2(CC(c3cccc(NC(=O)CC(c4ccccc4)c4ccccc4)c3)=NO2)CN1C(=O)COc1ccc(Cl)cc1 (stereo not given in full)	60	n	n	n	n
Cc1ccc(C(=O)O/N=C(\N)Cc2cccs2)cc1[N+](=O)[O-]	62	n	n	u	76
COc1ccc(F)cc1-c1cc(C(=O)NCc2cccc(C(F)(F)F)c2)[nH]n1	n	n	x	x	x
O=[N+]([O-])c1cc(S(=O)(=O)Nc2cccc(C(F)(F)F)c2)ccc1-n1nnc2ccccc21	65.7	n	n	n	79.6
O=C(CSc1ncnc2c1nnn2Cc1ccccc1)NC1CCCCC1	57.7	n	n	n	49.1
CCCCCN(C(=O)COC(=O)CSc1ccc([N+](=O)[O-])cc1)c1c(N)n(CCCC)c(=O)[nH]c1=O	58	n	n	n	n
Cc1cc([N+](=O)[O-])ccc1NC(=O)CN1C2CCC1CC(NC(=O)NC13CC4CC(CC(C4)C1)C3)C2 (stereo not given)	51	n	n	n	n
CNC(=S)N1CCC(NC(=O)c2ccco2)CC1	x	x	x	n	x
O=C1CS(=O)(=O)N(Cc2cccc(F)c2)c2ccc(Br)cc21	n	n	n	n	x
Cc1nc2cc(C(F)(F)F)ccc2n1CCNc1nc(-c2ccc(F)cc2)cs1	n	n	n	n	x
CCOC(=O)C1=C(O)CSC1=Nc1cccc2ccccc12	n	n	n	n	x
COc1ccc([C@@H]2[C@@H]3C(=O)N(C(C)(C)C)C(=O)[C@@H]3[C@]3(Cc4ccccc4)C(=O)N(c4cccc(Cl)c4)C(=O)N23)cc1	78.7	n	x	n	n
O=C(CN1c2ccccc2Sc2ccccc21)N/N=C/c1ccc([N+](=O)[O-])cc1	69	n	n	n	n
CCN1C(=O)[C@H]2[C@@H](c3ccc(C)cc3)N3C(=O)N(c4ccc(C)cc4)C(=O)[C@@]3(Cc3ccc(Cl)cc3)[C@H]2C1=O	60	n	n	n	n
Cc1ccc([N+](=O)[O-])cc1S(=O)(=O)Nc1cccc(-c2ccc(N3CCOCC3)nn2)c1	n	n	n	n	x
COc1ccc(C(=O)N2CCN(CCc3ccccc3)CC2)cc1[N+](=O)[O-]	87.1	n	n	n	90.2
CCN1Cc2c(/C=C/c3ccccc3)nc3ccc(OC)cc3c2N(c2cccc(Cl)c2)C1	77	n	n	n	85
Cc1ccc(NC(=O)CN(C)C(=O)c2ccc(Cl)c([N+](=O)[O-])c2)cc1	60	n	n	n	68
Cc1c(C(=O)NCCSCc2ccc(Cl)cc2Cl)cccc1[N+](=O)[O-]	n	n	n	n	x
N=c1n(Cc2ccc(Cl)cc2)c2ccccc2n1CC(O)COc1ccccc1 (stereo not given)	n	n	n	n	x
SMILES	FAS-TE inh	SENP1 inh	Arrestin-AP2 inh	GASC-1 inh	FAS-TE conf
CN1CCN(C(=S)NC(=O)c2ccc(S(=O)(=O)N3CCOCC3)cc2)CC1	n	n	n	n	x
C#CCN(C[C@H]1[C@H](OC(=O)NCc2ccccc2F)[C@H](OC(=O)NCc2ccccc2F)C[C@H]2C(=O)N(c3ccccc3)C(=O)[C@@H]12)S(=O)(=O)c1ccc(C)cc1	54	n	x	x	n
CCOC1=C2[C@H](c3ccccc3)N(S(=O)(=O)c3ccc(C)cc3)[C@H](C(C)C)[C@H]2n2c(=O)n(-c3ccccc3)c(=O)n2C1	60.5	n	x	x	n
COc1cc2cc3c(N)c(C(=O)NCc4ccco4)sc3nc2cc1OC	n	n	n	n	x
C#CCN(C[C@H]1[C@H](OC(=O)NCc2ccc(OC)c(OC)c2)[C@H](OC(=O)NCc2ccc(OC)c(OC)c2)C[C@H]2C(=O)N(c3ccccc3)C(=O)[C@@H]12)S(=O)(=O)c1ccc(C)cc1	71	n	x	x	n
CCN1CCN(CCNC(=O)CCCn2nc(C)c3c(C)n(-c4ccc(C)cc4)nc3c2=O)CC1	n	n	n	n	x
CN(CCc1ccccc1)C(=O)c1ccc(NC(=O)Cc2ccc(NC(=O)C3CCCN(S(=O)(=O)c4cccc([N+](=O)[O-])c4)C3)cc2)cc1 (stereo not given)	72	n	n	x	n
O=[N+]([O-])c1c(NCCCO)cc(Sc2nc3ccccc3s2)c2nonc12	77	n	n	n	75
CNC(=O)C(NC(=O)Nc1ccc(C)cc1)C(C)(C)C (stereo not given)	n	n	n	n	x
Cc1ccc(CN2CC(=O)N3[C@H]4c5ccccc5OC[C@@H]4[C@H](c4ccccc4)[C@]3(C)C2=O)cc1	51	n	n	n	n
CCN1C(=O)[C@H]2[C@@H](c3ccc(C)cc3)N3C(=O)N(c4ccc(C(F)(F)F)cc4)C(=O)[C@@]3(CC)[C@H]2C1=O	n	n	n	n	x
OCCCn1c(CCNc2nc(-c3ccc(Cl)cc3)cs2)nc2cc(C(F)(F)F)ccc21	n	n	n	n	x
O=C(N/N=C/c1ccsc1)c1cc2ccccc2o1	n	n	n	n	x
CCN1C(=O)[C@H]2[C@@H](c3ccc(C)cc3)N3C(=O)N(c4ccc(OC)cc4)C(=O)[C@@]3(Cc3ccccc3)[C@H]2C1=O	n	n	n	n	x
Cc1ccc(N2C(=O)C3CC(c4ccccc4)=C4C5C=CC(C6C(=O)N(c7ccc(C)cc7C)C(=O)C56)C4C3C2=O)c(C)c1 (stereo not given)	100.2	n	n	n	43.9
Cc1cccc(Nc2nnc(-c3ccc(N4CCOCC4)c([N+](=O)[O-])c3)c3ccccc23)c1	82	n	n	n	n
COc1cc([N+](=O)[O-])ccc1NC(=O)CCCOc1ccccc1	n	n	n	n	x
Cc1ccc(NC(=S)NC(C)(C)C)c([N+](=O)[O-])c1	n	n	n	n	x
CCc1cc2c(=O)c(-c3nc4ccccc4n3C)c(C)oc2c(CN2CCCCC2)c1O	n	n	n	n	x
Cc1ccc(S(=O)(=O)N2CCOCC2)cc1C(=O)NCCN1C(=O)S/C(=C\c2ccccc2Cl)C1=O	56	n	n	n	n
O=C(Nc1ccc(N2CCOCC2)c([N+](=O)[O-])c1)c1ccco1	n	n	n	n	x
CN(C)N1C(N)=C(C#N)C(c2cccc3ccccc23)C2=C1CC(c1ccccc1)CC2=O (stereo not given)	64.9	n	n	n	n

Screening results deposited in PubChem BioAssay by several laboratories.
